The nature of assay [1]: Her2 expression decrease, cell viability multiplex – SKBR3 breast tumor cells, AlphaScreen, ATP viability, primary screen (AID 461;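 active = Her2 level under about 52% in both replicate screens, with viability over 70% of control, limit read from the data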;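 for Her2 level: lower value means less Her2 protein in the cells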;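 for viability: percent of carrier control wells set as 100% viability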). The note with it: SKBR3 Her2 protein level, 18-24 h, measured here: SKBR3 viability, ATP luminescence, at 10 µM.
Assay [2] has as its target Receptor tyrosine-protein kinase erbB-2 (Homo sapiens) (UniProt P04626). The assay is described as above. Particulars: 18-24 h, at 10 µM, stronger effect = lower value.
Assay [3] can be described thus: reduced viability of SK-BR-3 breast cancer cells – cell-based, 24 h, human, pilot screen (AID 572;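 active = viability at or below 10% of carrier control in both of two separate runs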;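 note: compound exposure lasted between 18 and 24 h rather than exactly 24 h; 100% = carrier-treated control wells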). The note with it: SK-BR-3 viability, CellTiter-Glo luminescence, at 10 µM, stronger effect = lower value. A general note: In ATP-based viability assays light output follows the ATP content of the culture.
Assay [4] can be described thus: HUVEC growth inhibition – cell-based, human, primary screen (AID 575;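 active = viability at or below 30% in both replicate assays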;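 note: 100% = median of untreated cell wells with 0.1% DMSO on each plate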). Particulars: HUVEC proliferation, CellTiter-Glo luminescence, 72 h; at 10 µM; stronger effect = lower value. The procedure, abridged: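 Assay system: primary human umbilical vein endothelial cells / Buffer or medium: endothelial basal medium with 2% FBS plus growth supplements / Compound dosing: one dose, 10 µM final, 0.1% DMSO / Timing: 72 h treatment at 37 °C / Signal: CTG luminescence / Benchmarks: 32 DMSO-only cell-control wells (high), 32 MePR drug-control wells (low) per plate / Plate: collagen-coated 384-well format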

Assay [5] can be described thus: H69AR cell proliferation blockers – human, duplicate replicates, primary screen (AID 580).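 Note: 100% = mean luminescence of untreated wells and 0% = no signal.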 Particulars: H69AR lung tumor cells viability, ATP luminescence, 72 h; at 10 µM; stronger effect = lower value.
Assay [6] can be described thus: MRP1 drug-resistance reversers in H69AR cells – cell-based, doxorubicin co-treatment, pilot screen (AID 601;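 active = viability loss from added drug above about 55%, and viability with drug at most 40%, in both replicates, limit read from the data, passing the limit was not always enough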). Particulars: CellTiter-Glo, 72 h, at 10 µM; for differential viability (reversal): stronger effect = higher value.
Assay [7] in a line: yeast transport mutant growth inhibition pilot in 384-well plates, post-Golgi transport modulator project (AID 636; in the data active = inhibition above about 31%). Particulars: absorbance 615 nm, about 18 h, stronger effect = higher value.
Assay [8] is described as follows: growth suppression of yeast trafficking mutant, preliminary HTS, modulators of trafficking downstream of Golgi apparatus project, 1536-format plate, OD 615 nm (AID 637; in the data active = inhibition above about 30%). Particulars: yeast transport mutant growth, absorbance 615 nm, 18 h; stronger effect = higher value.
Setting [9] is: H69AR cells + 2 uM doxorubicin, measured here: viability with 2 uM doxorubicin, stronger effect = lower value.
Setting [10] is: H69AR cells, compound alone cytotoxicity.

SMILES strings stand for the structures. The source made the active and inactive calls.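 Rule for the calls, unless noted: active = viability at or under a set limit in both replicates, limit being median viability minus 3 SD (cut at about 48% in these data, passing the limit was not always enough); inconclusive = at or under the limit in just one replicate; inactive = at or above the limit in both replicates.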

Receptor tyrosine-protein kinase erbB-2 (Homo sapiens), sequence (P04626 whole entry, looked up): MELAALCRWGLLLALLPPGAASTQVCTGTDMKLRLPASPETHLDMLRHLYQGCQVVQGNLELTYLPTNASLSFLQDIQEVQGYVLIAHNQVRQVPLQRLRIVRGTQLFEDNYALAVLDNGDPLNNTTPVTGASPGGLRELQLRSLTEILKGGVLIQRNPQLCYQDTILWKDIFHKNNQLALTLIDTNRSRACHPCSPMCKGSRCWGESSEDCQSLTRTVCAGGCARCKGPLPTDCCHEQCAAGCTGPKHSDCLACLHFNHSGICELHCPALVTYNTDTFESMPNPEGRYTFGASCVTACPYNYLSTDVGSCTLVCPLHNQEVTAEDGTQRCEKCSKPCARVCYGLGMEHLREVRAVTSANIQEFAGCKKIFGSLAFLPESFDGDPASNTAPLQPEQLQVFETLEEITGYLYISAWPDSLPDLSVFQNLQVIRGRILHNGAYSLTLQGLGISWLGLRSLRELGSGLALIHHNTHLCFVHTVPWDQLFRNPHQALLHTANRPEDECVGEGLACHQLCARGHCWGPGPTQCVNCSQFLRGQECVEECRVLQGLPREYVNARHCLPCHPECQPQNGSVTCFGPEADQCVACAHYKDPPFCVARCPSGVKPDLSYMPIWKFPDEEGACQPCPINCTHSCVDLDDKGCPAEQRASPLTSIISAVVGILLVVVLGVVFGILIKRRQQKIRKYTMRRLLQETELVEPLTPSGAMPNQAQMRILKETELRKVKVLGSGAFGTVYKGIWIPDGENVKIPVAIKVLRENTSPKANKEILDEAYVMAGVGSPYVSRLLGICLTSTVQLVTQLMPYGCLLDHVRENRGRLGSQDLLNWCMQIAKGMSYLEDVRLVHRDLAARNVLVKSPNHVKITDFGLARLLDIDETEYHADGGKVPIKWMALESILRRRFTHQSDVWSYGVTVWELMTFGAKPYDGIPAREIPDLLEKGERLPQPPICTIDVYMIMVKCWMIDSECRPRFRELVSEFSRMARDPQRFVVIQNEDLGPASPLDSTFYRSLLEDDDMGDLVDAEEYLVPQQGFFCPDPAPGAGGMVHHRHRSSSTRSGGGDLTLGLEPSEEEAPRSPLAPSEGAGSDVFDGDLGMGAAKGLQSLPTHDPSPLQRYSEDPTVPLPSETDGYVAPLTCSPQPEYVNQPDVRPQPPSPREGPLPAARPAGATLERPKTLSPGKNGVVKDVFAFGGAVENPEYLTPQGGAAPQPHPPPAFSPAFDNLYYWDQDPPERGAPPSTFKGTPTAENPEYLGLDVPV

A word on the viability: it is a read-out of living cells in per cent, often relative to untreated cells. In general, inhibition refers to the drop in the measured response relative to a control, in per cent. On to `Cc1cnnc2c1-c1nonc1CC2`, for which the viability in assay [1] is 94.5%; in assay [3], 94.5% (inactive); in assay [4], 87.4% (inactive); in assay [5] it was 105% (inactive); in assay [6] (setting [9]), 90.1%; in assay [6] (setting [10]), 105%. Also, the Her2 level in assay [2] is 102% (inactive). Moreover, in assay [6] (H69AR cells + 2 uM doxorubicin), the differential viability (reversal) was 15.2% (inactive). Also, the inhibition was -6.13% (inactive) in assay [7] and 2.74% (inactive) in assay [8].

On to `c1ccc2c(c1)[nH]c1c(N3CCC4(CC3)OCCO4)ncnc12`, for which the viability in assay [1] is 96.5%; in assay [3], 96.5% (inactive); in assay [4], 65.2% (inactive); in assay [5], 92.2% (inactive); in assay [6] (setting [9]) it was 86.7%; in assay [6] (setting [10]) it was 92.2%. Besides, the Her2 level in assay [2] is 77% (inactive). For the same molecule, the differential viability (reversal) in assay [6] (H69AR cells + 2 uM doxorubicin) was 5.46% (inactive). Moreover, the inhibition in assay [7] and in assay [8] was -3.87% (inactive) in each case.

As to `Cc1cnn(Cc2ccccc2)c1N`, the viability in assay [1] is 115%; in assay [3], 115% (inactive); in assay [4], 84.3% (inactive); in assay [5] it was 88.7% (inactive); in assay [6] (setting [9]), 77.6%; in assay [6] (setting [10]) it was 88.7%. Besides, in assay [2], the Her2 level was 73.5% (inactive). Further, the differential viability (reversal) in assay [6] (H69AR cells + 2 uM doxorubicin) is 11.2% (inactive). The inhibition in assay [7] is -6.08% (inactive); in assay [8] it was 4.76% (inactive).

As to `Cc1ccccc1CSCC(=O)c1c(N)n(C)c(=O)n(C)c1=O`, the viability in assay [1] was 86.5%; in assay [3], 86.5% (inactive); in assay [4], 106% (inactive); in assay [5] it was 93.5% (inactive); in assay [6] (setting [9]), 95.6%; in assay [6] (setting [10]) it was 93.5%. Also, the Her2 level in assay [2] is 86.5% (inactive). In assay [6] (H69AR cells + 2 uM doxorubicin), the differential viability (reversal) is -2.12% (inactive). For the same molecule, the inhibition was -2.37% (inactive) in assay [7] and -2.22% (inactive) in assay [8].

For the molecule `CCC1(c2ccc(F)cc2)NC(=O)N(CC(=O)c2ccc[nH]2)C1=O` (stereo not given), the viability was 110% in assay [1]; 110% (inactive) in assay [3]; 99.3% (inactive) in assay [4]; 96.6% (inactive) in assay [5]; 86.9% in assay [6] (setting [9]); 96.6% in assay [6] (setting [10]). Besides, the Her2 level in assay [2] is 117% (inactive). Moreover, in assay [6] (H69AR cells + 2 uM doxorubicin), the differential viability (reversal) is 9.76% (inactive). The results for the inhibition in assay [7] and in assay [8] were -2.08% (inactive) and -4.83% (inactive), respectively.

In the case of `CCOc1ccccc1Nc1ncnc2ccccc12`, the viability in assay [1] was 101%; in assay [3] it was 101% (inactive); in assay [4], 78.4% (inactive); in assay [5] it was 82% (inactive); in assay [6] (setting [9]), 80%; in assay [6] (setting [10]) it was 82%. Further, the Her2 level in assay [2] was 81% (inactive). Besides, the differential viability (reversal) in assay [6] (H69AR cells + 2 uM doxorubicin) is 1.99% (inactive). Further, the inhibition in assay [7] was -1.45% (inactive); in assay [8] it was 0.18% (inactive).

Turning to `COc1ccc(CCn2c(=N)c(C#N)cc3c(=O)n4ccccc4nc32)cc1`, the viability in assay [1] is 95%; in assay [3] it was 95% (inactive); in assay [4], 79.7% (inactive); in assay [5], 65.2% (inactive); in assay [6] (setting [9]) it was 62.9%; in assay [6] (setting [10]), 65.2%. The Her2 level in assay [2] is 84.5% (inactive). Moreover, the differential viability (reversal) in assay [6] (H69AR cells + 2 uM doxorubicin) was 2.31% (inactive). Also, the inhibition in assay [7] is -8.78% (inactive); in assay [8], 5.17% (inactive).

For `CCN(Cc1ccccc1)C(c1ccncc1)c1nnnn1C(C)(C)C` (stereo not given), the viability in assay [1] is 102%; in assay [3], 102% (inactive); in assay [4], 99.5% (inactive); in assay [5] it was 78.6% (inactive); in assay [6] (setting [9]), 79.1%; in assay [6] (setting [10]) it was 78.6%. Also, the Her2 level in assay [2] was 76% (inactive). In assay [6] (H69AR cells + 2 uM doxorubicin), the differential viability (reversal) was -0.555% (inactive). In addition, the inhibition in assay [7] is -5.73% (inactive); in assay [8], 4.26% (inactive).

Take `Cc1nc2ncnn2c(Nc2ccc3c(c2)OCCO3)c1C`: the viability is 91% in assay [1]; 91% (inactive) in assay [3]; 106% (inactive) in assay [4]; 73.7% (inactive) in assay [5]; 97.3% in assay [6] (setting [9]); 73.7% in assay [6] (setting [10]). In assay [2], the Her2 level was 110% (inactive). The differential viability (reversal) in assay [6] (H69AR cells + 2 uM doxorubicin) was -23.6% (inactive). The inhibition was 2.8% (inactive) in assay [7] and 26.1% (inactive) in assay [8].

As to `CCOc1ccc(C(=O)Nc2ccc(N3CCN(C)CC3)cc2)cc1Br`, the viability in assay [1] is 114%; in assay [3] it was 114% (inactive); in assay [4], 2.57% (active); in assay [5], 81.8% (inactive); in assay [6] (setting [9]) it was 71.7%; in assay [6] (setting [10]) it was 81.8%. For the same molecule, the Her2 level in assay [2] was 93% (inactive). Also, the differential viability (reversal) in assay [6] (H69AR cells + 2 uM doxorubicin) is 10.2% (inactive). The figures for the inhibition in assay [7] and in assay [8] were -4.67% (inactive) and 12.1% (inactive), respectively.

Regarding `CCOC(=O)c1cnc(-n2cc(C)cn2)nc1Nc1ccccc1OC`, the viability was 92.5% in assay [1]; 92.5% (inactive) in assay [3]; 80.8% (inactive) in assay [4]; 60.8% (inactive) in assay [5]; 69.8% in assay [6] (setting [9]); 60.8% in assay [6] (setting [10]). For the same molecule, in assay [2], the Her2 level is 94% (inactive). The differential viability (reversal) in assay [6] (H69AR cells + 2 uM doxorubicin) was -8.94% (inactive). Also, the figures for the inhibition in assay [7] and in assay [8] were -4.55% (inactive) and -4.13% (inactive), respectively.

Take `Cc1cccc2cc(COC(=O)C(C)(C)C)c(=O)[nH]c12`: the viability was 95.5% in assay [1]; 95.5% (inactive) in assay [3]; 108% (inactive) in assay [4]; 97.6% (inactive) in assay [5]; 95% in assay [6] (setting [9]); 97.6% in assay [6] (setting [10]). The Her2 level in assay [2] is 91.5% (inactive). In addition, the differential viability (reversal) in assay [6] (H69AR cells + 2 uM doxorubicin) is 2.58% (inactive). The values for the inhibition in assay [7] and in assay [8] were 0.13% (inactive) and 5.17% (inactive), respectively.

In the case of `COc1cc(-c2nc(-c3cccc(C(F)(F)F)c3)no2)cc(OC)c1OC`, the viability is 102% in assay [1]; 102% (inactive) in assay [3]; 94.4% (inactive) in assay [4]; 93.4% (inactive) in assay [5]; 82.6% in assay [6] (setting [9]); 93.4% in assay [6] (setting [10]). Further, in assay [2], the Her2 level is 99.5% (inactive). Further, in assay [6] (H69AR cells + 2 uM doxorubicin), the differential viability (reversal) is 10.7% (inactive). Further, the inhibition in assay [7] is -1.87% (inactive); in assay [8], -2.58% (inactive).

Take `COCCNC(=O)C(c1ccncc1)N(C(=O)Cn1nnc2ccccc21)c1ccc(OC)cc1` (stereo not given): the viability in assay [1] is 96%; in assay [3], 96% (inactive); in assay [4], 97.7% (inactive); in assay [5] it was 104% (inactive); in assay [6] (setting [9]) it was 95.1%; in assay [6] (setting [10]) it was 104%. In addition, the Her2 level in assay [2] was 73.5% (inactive). Moreover, in assay [6] (H69AR cells + 2 uM doxorubicin), the differential viability (reversal) was 9.12% (inactive). Besides, the results for the inhibition in assay [7] and in assay [8] were -7.03% (inactive) and 8.03% (inactive), respectively.

For the molecule `COC(=O)c1ccc(Cl)c(NC(C)=O)c1`, the viability is 108% in assay [1]; 108% (inactive) in assay [3]; 70.9% (inactive) in assay [4]; 97.2% (inactive) in assay [5]; 89.5% in assay [6] (setting [9]); 97.2% in assay [6] (setting [10]). In assay [2], the Her2 level is 99.5% (inactive). The differential viability (reversal) in assay [6] (H69AR cells + 2 uM doxorubicin) was 7.73% (inactive). The values for the inhibition in assay [7] and in assay [8] were -1.17% (inactive) and -0.33% (inactive), respectively.

For the molecule `CCOc1ccccc1-n1c(SCC(=O)NCc2ccco2)nnc1-c1ccncc1`, the viability in assay [1] was 87%; in assay [3], 87% (inactive); in assay [4] it was 90.4% (inactive); in assay [5], 75.6% (inactive); in assay [6] (setting [9]) it was 35.7%; in assay [6] (setting [10]), 75.6%. The Her2 level in assay [2] was 90% (inactive). For the same molecule, the differential viability (reversal) in assay [6] (H69AR cells + 2 uM doxorubicin) was 39.9% (inactive). In addition, the results for the inhibition in assay [7] and in assay [8] were -7.47% (inactive) and -0.48% (inactive), respectively.

The values above are taken from PubChem BioAssay.
